Measurements taken from ChEMBL document CHEMBL1765030, “Discovery and preclinical evaluation of a novel class of cytotoxic propynoic acid carbamoyl methyl amides (PACMAs)” (J Med Chem, 2011).
pIC50: −log10 of the molar value. Active and inactive are the calls of the source. The calls are words filed in the database; no cut-off is given here.

Columns and labels:
MDA-MB-435 [1] = assay: Increase of reactive oxygen species accumulation in human MDA-MB-435 cells at IC50 to 3 times IC50 after 24 hrs by fluorescence microscopic analysis; type: functional, cell-based
MDA-MB-435 [2] = assay: Cytotoxicity against human MDA-MB-435 cells at 1 uM after 24 hrs using crystal violet staining by colony formation assay; type: functional, cell-based
In short: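 Cells were plated at 1000 per well, attached overnight, and exposed to 1 μM for 24 h. They were then washed and grown in fresh medium for 8–10 days until colonies formed, fixed in 1% glutaraldehyde for 30 min, and stained with 2% crystal violet for 30 min. Vehicle was DMSO.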

UMUC3 = assay: Cytotoxicity against human UM-UC-3 cells after 72 hrs by MTT assay; type: functional, cell-based; details: UMUC3, 72 h
In short: (§1)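 Cells were attached overnight, then continuously exposed to drug for 72 h. MTT (0.5 mg/mL final) was added for 4 h at 37 °C, formazan dissolved in DMSO, and A570 read; all in triplicate. IC50 came from log(concentration) vs % cells killed. Media: RPMI-1640 for HT29, HCT116 p53+/+ and p53−/−, and HEY; DMEM for MDA-MB-435 and UMUC3; all with 10% FBS, 37 °C, 5% CO₂.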

HT-29 = assay: Cytotoxicity against human HT-29 cells after 72 hrs by MTT assay; type: functional, cell-based; details: HT-29, 72 h; in short: as §1
NCI/ADR-RES = assay: Cytotoxicity against human NCI/ADR-RES cells after 72 hrs by MTT assay; type: functional, cell-based
HEY = assay: Cytotoxicity against human HEY cells after 72 hrs by MTT assay; type: functional, cell-based; in short: as §1
5637 = assay: Cytotoxicity against human 5637 cells after 72 hrs by MTT assay; type: functional, cell-based; details: Homo sapiens, 5637, 72 h
MDA-MB-435 [3] = assay: Cytotoxicity against human MDA-MB-435 cells after 72 hrs by MTT assay; type: functional, cell-based; details: MDA-MB-435, 72 h; in short: as §1
[4] = Octanol-water distribution coefficient, log P of the compound; type: physicochemical
HCT-116 [5] = assay: Cytotoxicity against human HCT116 cells […] after 72 hrs by MTT assay; type: functional, cell-based; details: HCT-116, 72 h; in short: as §1
HCT-116 [6] = assay: Cytotoxicity against p53 deficient human HCT116 cells […] after 72 hrs by MTT assay; type: functional, cell-based; details: HCT-116, 72 h; in short: as §1
MDA-MB-435 [7] = assay: Increase of mitochondrial superoxide accumulation in human MDA-MB-435 cells at IC50 to 3 times IC50 after 24 hrs by flow cytometry; type: functional, cell-based
In short: (§2)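 Cells were drug-treated at two concentrations for 24 h, then loaded with 5 μM MitoSOX Red for 10 min at 37 °C and washed three times in HBSS. Cells were either viewed by fluorescence microscopy or trypsinized, washed twice in HBSS and read by flow cytometry; untreated cells served as control.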

MDA-MB-435 [8] = assay: Increase of mitochondrial superoxide accumulation in human MDA-MB-435 cells at IC50 to 3 times IC50 after 24 hrs by fluorescence microscopic analysis; type: functional, cell-based; in short: as §2
MDA-MB-435 [9] = assay: Increase of mitochondrial superoxide accumulation in human MDA-MB-435 cells at 1.5 uM after 24 hrs by fluorescence microscopic analysis; type: functional, cell-based
In short: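 MDA-MB-435 cells (DMEM, 10% FBS, 37 °C, 5% CO₂) treated 24 h, then loaded with 5 μM MitoSOX Red mitochondrial superoxide indicator for 10 min at 37 °C; washed three times with HBSS to remove excess dye and viewed under a fluorescence microscope for mitochondrial superoxide staining pattern, compared with untreated cells.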

Structure (SMILES)	logP [4]	Activity (MDA-MB-435 [1])	Activity (MDA-MB-435 [2])	pIC50 (UMUC3)	pIC50 (HT-29)	pIC50 (NCI/ADR-RES)	pIC50 (HEY)	pIC50 5637	pIC50 (MDA-MB-435 [3])	pIC50 (HCT-116 [5])	pIC50 (HCT-116 [6])	Activity (MDA-MB-435 [7])	Activity (MDA-MB-435 [8])	Activity (MDA-MB-435 [9])
O=C(O)c1ccccc1C1c2cc(Cl)c(O)cc2Oc2cc(O)c(Cl)cc21	–	inactive	–	–	–	–	–	–	–	–	–	–	–	–
C#CC(=O)N(c1cccc(C(F)(F)F)c1)C(C(=O)NC1CCCC1)c1ccc(F)cc1 (centres undefined)	4.38	–	Active	5.10	5.32	6.40	5.62	6.30	5.28	5.12	5.16	–	–	–
C#CC(=O)N(c1cccc(OC)c1)C(C(=O)NC1CCCC1)c1cccs1 (centres undefined)	2.55	–	Active	5.16	5.64	6.52	5.72	6.52	5.77	5.14	5.25	–	–	–
C#CC(=O)N(c1cccc(C(F)(F)F)c1)C(C(=O)NC1CCCCC1)c1cccs1 (centres undefined)	3.88	–	Active	< 4.70	5.22	6.40	5.28	5.80	5.16	5.08	4.98	–	–	–
C#CC(=O)N(c1cccc(C(F)(F)F)c1)C(C(=O)NCc1ccccc1)c1cccs1 (centres undefined)	3.86	–	Active	< 4.70	5.14	6.15	5.15	5.92	5.38	5.05	4.79	–	–	–
C#CC(=O)N(c1cc(OC)cc(OC)c1)C(C(=O)NC1CCCC1)c1ccc(OC)cc1 (centres undefined)	2.33	–	Active	< 4.70	5.68	6.52	5.64	5.72	5.62	4.82	< 4.70	–	–	–
C#CC(=O)N(c1ccc2c(c1)OCCO2)C(C(=O)NC1CCCC1)c1ccccc1 (centres undefined)	2.62	–	Active	< 4.70	5.49	6.52	5.39	5.72	5.74	4.76	< 4.70	–	–	–
C#CC(=O)N(c1ccc(-n2cnnn2)c(C)c1)C(C(=O)NC1CCCC1)c1ccccc1 (centres undefined)	3.54	–	Active	5.11	5.82	6.00	5.72	6.40	6.22	5.14	5.24	–	–	–
C#CC(=O)N(c1ccccc1)C(C(=O)NC1CCCCC1)c1cccs1 (centres undefined)	3.07	–	Active	< 4.70	< 5.00	5.89	< 5.00	5.46	< 5.00	4.85	< 4.70	Active	Active	–
C#CC(=O)N(Cc1ccc2c(c1)OCO2)C(C(=O)NCc1ccccc1)c1ccccc1F (centres undefined)	3.32	–	Active	< 4.70	< 5.00	5.89	< 5.00	5.55	< 5.00	< 5.00	< 4.70	–	–	–
CC[C@@]1(O)C(=O)OCc2c1cc1n(c2=O)Cc2cc3ccccc3nc2-1 [CAMPTOTHECIN]	1.67	–	–	–	–	–	–	–	–	–	–	–	–	–
C#CC(=O)N(c1ccccc1F)C(C(=O)NC1CCCCC1)c1ccccc1F (centres undefined)	4.17	–	Active	< 4.70	5.11	6.40	5.25	5.68	5.19	4.92	5.00	–	–	–
C#CC(=O)N(c1ccc(OC)cc1OC)C(C(=O)NC1CCCC1)c1cccs1 (centres undefined)	2.26	–	Active	< 4.70	5.64	6.40	5.39	5.77	5.77	5.16	5.15	–	–	–

More lines, main results first:

logP [4]	Structure (SMILES)	Activity (MDA-MB-435 [1])	Activity (MDA-MB-435 [2])	pIC50 (UMUC3)	pIC50 (HT-29)	pIC50 (NCI/ADR-RES)	pIC50 (HEY)	pIC50 5637	pIC50 (MDA-MB-435 [3])	pIC50 (HCT-116 [5])	pIC50 (HCT-116 [6])	Activity (MDA-MB-435 [7])	Activity (MDA-MB-435 [8])	Activity (MDA-MB-435 [9])
2.26	C#CC(=O)N(c1ccc(OC)c(OC)c1)C(C(=O)NC1CCCC1)c1cccs1 (centres undefined)	–	Active	< 4.70	5.26	6.05	5.47	5.70	5.70	5.11	5.02	–	–	–
2.26	C#CC(=O)N(c1cc(OC)ccc1OC)C(C(=O)NC1CCCC1)c1cccs1 (centres undefined)	–	Active	5.24	5.80	6.52	5.82	6.52	6.30	5.24	5.33	–	–	–
-0.82	COc1cccc2c1C(=O)c1c(O)c3c(c(O)c1C2=O)C[C@@](O)(C(=O)CO)C[C@@H]3O[C@H]1C[C@H](N)[C@H](O)[C@H](C)O1 [DOXORUBICIN]	–	Active	–	–	–	–	–	–	–	–	–	–	–
0.54	CC(=O)O[C@H]1C(=O)[C@@]2(C)[C@H]([C@H](OC(=O)c3ccccc3)[C@]3(O)C[C@H](OC(=O)[C@H](O)[C@@H](NC(=O)c4ccccc4)c4ccccc4)C(C)=C1C3(C)C)[C@]1(OC(C)=O)CO[C@@H]1C[C@@H]2O [PACLITAXEL]	–	Active	–	–	–	–	–	–	–	–	–	–	inactive
2.39	C#CC(=O)N(Cc1ccco1)C(C(=O)NC1CCCC1)c1ccccc1F (centres undefined)	–	Active	< 4.70	< 5.00	5.92	5.37	5.54	5.77	4.98	4.89	–	–	–
4.11	C#CC(=O)N(c1ccc2ccccc2c1)C(C(=O)NC1CCCC1)c1ccccc1 (centres undefined)	–	Active	< 4.70	5.31	6.52	5.77	6.30	5.14	5.17	5.13	–	–	–
